ChEMBL document CHEMBL1140053, “Discovery of antimycobacterial spiro-piperidin-4-ones: an atom economic, stereoselective synthesis, and biological intervention” (J Med Chem, 2008)
Converted amounts (≈) assume the structure as drawn.

System: Mycobacterium tuberculosis
Test: Antimycobacterial activity against multidrug-resistant Mycobacterium tuberculosis by agar dilution method
Type: functional
Outline: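 Clinical MDR isolate resistant to isoniazid, rifampicin, ethambutol and ofloxacin. Agar dilution in Middlebrook 7H11 agar with OADC, pH 7.40, NCCLS-like method, run in duplicate. MIC is the lowest concentration giving complete inhibition of growth.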

| Structure (SMILES) | MIC |
| --- | --- |
| Cc1ccccc1/C=C1\CN(C)C[C@@]2(C1=O)[C@@H](c1ccccc1C)CN(C)[C@@]21C(=O)Nc2ccccc21 (racemic) | 0.39 µg/mL (≈ 0.793 µM) |
| COc1ccc(/C=C2\CN(C)C[C@@]3(C2=O)[C@@H](c2ccc(OC)cc2)CN(C)[C@@]32C(=O)Nc3ccccc32)cc1 (racemic) | 0.36 µg/mL (≈ 0.688 µM) |
| CN1C/C(=C\c2cccc(F)c2)C(=O)[C@]2(C1)[C@@H](c1cccc(F)c1)CN(C)[C@@]21C(=O)Nc2ccccc21 (racemic) | 1.56 µg/mL (≈ 3.12 µM) |
| Cc1ccccc1/C=C1\CN(C)C[C@@]2(C1=O)[C@@H](c1ccccc1C)[C@H](c1ccccc1)N[C@@]21C(=O)Nc2ccccc21 (racemic) | 2.82 µg/mL (≈ 5.09 µM) |
| NNC(=O)c1ccncc1 [ISONIAZID] | 45.6 µg/mL (≈ 332 µM) |
| Cc1ccc(/C=C2\CN(C)C[C@@]3(C2=O)[C@@H](c2ccc(C)cc2)[C@H](c2ccccc2)N[C@@]32C(=O)Nc3ccccc32)cc1 (racemic) | 1.41 µg/mL (≈ 2.55 µM) |
| CN1C/C(=C\c2ccccc2Cl)C(=O)[C@]2(C1)[C@@H](c1ccccc1Cl)[C@H](c1ccccc1)N[C@@]21C(=O)Nc2ccccc21 (racemic) | 5.27 µg/mL (≈ 8.86 µM) |
| CN1C/C(=C\c2ccc(Cl)cc2Cl)C(=O)[C@]2(C1)[C@@H](c1ccc(Cl)cc1Cl)[C@H](c1ccccc1)N[C@@]21C(=O)Nc2ccccc21 (racemic) | 2.35 µg/mL (≈ 3.54 µM) |
| CN1C/C(=C\c2ccc(F)cc2)C(=O)[C@]2(C1)[C@@H](c1ccc(F)cc1)[C@H](c1ccccc1)N[C@@]21C(=O)Nc2ccccc21 (racemic) | 0.16 µg/mL (≈ 0.285 µM) |
| CN1C/C(=C\c2ccccc2Cl)C(=O)[C@]2(C1)[C@@H](c1ccccc1Cl)[C@@H]1CCCN1[C@@]21C(=O)Nc2ccccc21 (racemic) | 0.71 µg/mL (≈ 1.27 µM) |
| CN1C/C(=C\c2ccc(F)cc2)C(=O)[C@]2(C1)[C@@H](c1ccc(F)cc1)[C@@H]1CCCN1[C@@]21C(=O)Nc2ccccc21 (racemic) | 2.97 µg/mL (≈ 5.65 µM) |
| CN1C/C(=C\c2ccco2)C(=O)[C@]2(C1)[C@@H](c1ccco1)CN(C)[C@@]21C(=O)Nc2ccccc21 (racemic) | 3.52 µg/mL (≈ 7.94 µM) |
| COc1ccccc1/C=C1\CN(C)C[C@@]2(C1=O)[C@@H](c1ccccc1OC)[C@@H]1CCCN1[C@@]21C(=O)Nc2ccccc21 (racemic) | 0.71 µg/mL (≈ 1.29 µM) |
| COc1ccc(/C=C2\CN(C)C[C@@]3(C2=O)[C@@H](c2ccc(OC)cc2)[C@H](c2ccccc2)N[C@@]32C(=O)Nc3ccccc32)cc1 (racemic) | 0.67 µg/mL (≈ 1.14 µM) |
| COc1ccccc1/C=C1\CN(C)C[C@@]2(C1=O)[C@@H](c1ccccc1OC)[C@H](c1ccccc1)N[C@@]21C(=O)Nc2ccccc21 (racemic) | 2.67 µg/mL (≈ 4.56 µM) |
| COc1ccccc1/C=C1\CN(C)C[C@@]2(C1=O)[C@@H](c1ccccc1OC)CN(C)[C@@]21C(=O)Nc2ccccc21 (racemic) | 1.49 µg/mL (≈ 2.85 µM) |
| CN1C/C(=C\c2cccs2)C(=O)[C@]2(C1)[C@@H](c1cccs1)[C@@H]1CCCN1[C@@]21C(=O)Nc2ccccc21 (racemic) | 0.38 µg/mL (≈ 0.757 µM) |
| CN1C/C(=C\c2ccc(Cl)cc2Cl)C(=O)[C@]2(C1)[C@@H](c1ccc(Cl)cc1Cl)CN(C)[C@@]21C(=O)Nc2ccccc21 (racemic) | 2.59 µg/mL (≈ 4.31 µM) |
| CN1C/C(=C\c2ccccc2Cl)C(=O)[C@]2(C1)[C@@H](c1ccccc1Cl)CN(C)[C@@]21C(=O)Nc2ccccc21 (racemic) | 0.08 µg/mL (≈ 0.15 µM) |
| CN1C/C(=C\c2cccc3ccccc23)C(=O)[C@]2(C1)[C@@H](c1cccc3ccccc13)[C@@H]1CCCN1[C@@]21C(=O)Nc2ccccc21 (racemic) | 5.31 µg/mL (≈ 9 µM) |
| CN1C/C(=C\c2ccccc2)C(=O)[C@]2(C1)[C@@H](c1ccccc1)[C@H](c1ccccc1)N[C@@]21C(=O)Nc2ccccc21 (racemic) | 1.49 µg/mL (≈ 2.83 µM) |
| CN1C/C(=C\c2cccs2)C(=O)[C@]2(C1)[C@@H](c1cccs1)CN(C)[C@@]21C(=O)Nc2ccccc21 (racemic) | 3.28 µg/mL (≈ 6.9 µM) |
